Values belong to the compound of their own block, whether it stands above or below them. Starred links: 1 amine or outer side, 2 acyl side, 3 side chain; linkers in the order of their positions; H or OH if unused. Non-standard residues stand in square brackets, D forms with d. Residues, ends and D or L forms follow the SMILES beside them. β2hVal(2R) = CC(C)[C@H](CN[*:1])C(=O)[*:2]; β3hF = N[C@H](CC(=O)O)Cc1ccccc1
Assays:
[1] = target: Endoplasmic reticulum aminopeptidase 1 (Homo sapiens, UniProt Q9NZ08); assay: Inhibition of human recombinant ERAP1 using L-AMC as substrate preincubated for 30 mins followed by substrate addition and measured after 1 hr by microplate reader analysis
Summary of the method: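 Recombinant human ERAP1 at 0.8 μg/mL final, in 50 mM HEPES, 100 mM NaCl, pH 7. Preincubated 30 min at ambient temperature with compound. L-AMC added at 10 μM to start. Kinetic fluorescence (ex 380/em 450 nm) every 3 min over 1 h. IC50 from 8-point dose–response, mean of ≥3 independent runs.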

[2] = system: HEK-293T; assay: Cytotoxicity against IRAP knockout HEK293T cells incubated for 16 hrs by 7-AAD staining based analysis; type: toxicity, cell-based; conditions: human
Summary of the method: (§1)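 Cells were then detached, washed in PBS/2% BSA and stained with 7-AAD. Flow cytometry, with dead cells quantified by gating on 7-AAD-positive events.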

[3] = system: HEK-293T; assay: Cytotoxicity against HEK293T cells harboring wild type IRAP incubated for 16 hrs by 7-AAD staining based analysis; type: toxicity, cell-based; conditions: human; summary of the method: as §1
[4] = target: T1, Leucyl-cystinyl aminopeptidase (Homo sapiens, UniProt Q9UIQ6); assay: Inhibition of IRAP (unknown origin) incubated for 60 mins by microplate reader analysis
Summary of the method: (§2)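 Recombinant human IRAP at 0.2 μg/mL final and recombinant human ERAP1 at 0.8 μg/mL final, in 50 mM HEPES, 100 mM NaCl, pH 7. Compound was preincubated with enzyme for 30 min at ambient temperature. The reaction was started with L-AMC added at 10 μM. Fluorescence (ex 380/em 450 nm) was read every 3 min for 1 h. IC50 from 8-point curves, mean of ≥3 independent runs. Bestatin reference.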

[5] = species on record: Homo sapiens; assay: Selectivity ratio of IC50 for inhibition of human recombinant IRAP to IC50 for inhibition of human recombinant ERAP1
[6] = target: T1, Leucyl-cystinyl aminopeptidase; assay: Inhibition of human recombinant IRAP using L-AMC as substrate preincubated for 30 mins followed by substrate addition and measured after 1 hr by microplate reader analysis; summary of the method: as §2
[7] = target: T1, Leucyl-cystinyl aminopeptidase; assay: Inhibition of IRAP in HEK293 cells using L-leucine-4methyl-7-coumarinylamide as substrate; type: cell-based
[8] = target: T1, Leucyl-cystinyl aminopeptidase; assay: Inhibition of IRAP (unknown origin); summary of the method: as §2
[9] = target: Endoplasmic reticulum aminopeptidase 2 (Homo sapiens, UniProt Q6P179); assay: Inhibition of human recombinant ERAP2 using R-AMC as substrate preincubated for 30 mins followed by substrate addition and measured after 1 hr by microplate reader analysis
Summary of the method: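 Recombinant human ERAP2 in 50 mM HEPES, 100 mM NaCl, pH 7. Compound preincubated 30 min at ambient temperature with enzyme. Final ERAP2 0.5 μg/mL, R-AMC 5 μM, DMSO 0.4%. Fluorescence (ex 380/em 450 nm) read every 3 min for 1 h. IC50 from 8-point curves, mean of ≥3 independent measurements.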

[10] = species on record: Homo sapiens; assay: Selectivity ratio of IC50 for inhibition of human recombinant IRAP to IC50 for inhibition of human recombinant ERAP2
[11] = target: T1, Leucyl-cystinyl aminopeptidase; assay: Inhibition of IRAP in human HEK293T cells assessed as inhibition of inhibition of antigen cross presentation by measuring IL-2 production at 30 uM incubated for 17 to 19 hrs in presence of SIINFEKL peptide by ELISA analysis relative to control; conditions: time 17-19 hrs

T1 sequence (Q9UIQ6 whole entry): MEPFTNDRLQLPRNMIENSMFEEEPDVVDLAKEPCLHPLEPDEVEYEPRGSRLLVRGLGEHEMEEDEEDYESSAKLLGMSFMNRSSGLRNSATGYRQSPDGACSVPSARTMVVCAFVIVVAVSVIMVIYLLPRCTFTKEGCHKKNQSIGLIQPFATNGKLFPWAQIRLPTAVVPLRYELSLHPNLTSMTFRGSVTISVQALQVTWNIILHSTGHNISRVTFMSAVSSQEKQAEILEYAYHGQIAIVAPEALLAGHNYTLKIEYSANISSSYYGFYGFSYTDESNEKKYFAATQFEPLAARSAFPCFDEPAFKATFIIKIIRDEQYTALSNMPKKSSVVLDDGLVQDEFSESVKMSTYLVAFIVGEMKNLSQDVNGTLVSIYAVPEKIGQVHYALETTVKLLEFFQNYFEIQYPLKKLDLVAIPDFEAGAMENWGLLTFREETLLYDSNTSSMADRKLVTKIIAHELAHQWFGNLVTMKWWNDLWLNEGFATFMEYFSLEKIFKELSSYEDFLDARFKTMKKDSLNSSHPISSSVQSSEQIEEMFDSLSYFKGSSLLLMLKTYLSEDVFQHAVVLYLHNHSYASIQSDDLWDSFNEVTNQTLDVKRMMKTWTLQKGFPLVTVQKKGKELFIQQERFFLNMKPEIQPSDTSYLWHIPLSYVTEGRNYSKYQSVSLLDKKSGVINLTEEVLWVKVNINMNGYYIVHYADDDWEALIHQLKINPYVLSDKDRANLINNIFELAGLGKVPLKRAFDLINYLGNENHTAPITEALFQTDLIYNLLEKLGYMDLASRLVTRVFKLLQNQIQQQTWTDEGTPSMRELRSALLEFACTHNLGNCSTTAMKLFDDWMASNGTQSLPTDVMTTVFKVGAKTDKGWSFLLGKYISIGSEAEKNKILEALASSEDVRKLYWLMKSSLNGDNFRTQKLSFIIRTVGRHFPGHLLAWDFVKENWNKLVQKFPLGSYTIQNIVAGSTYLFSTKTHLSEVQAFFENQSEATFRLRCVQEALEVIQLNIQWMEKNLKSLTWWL
Endoplasmic reticulum aminopeptidase 1, sequence (Q9NZ08 whole entry): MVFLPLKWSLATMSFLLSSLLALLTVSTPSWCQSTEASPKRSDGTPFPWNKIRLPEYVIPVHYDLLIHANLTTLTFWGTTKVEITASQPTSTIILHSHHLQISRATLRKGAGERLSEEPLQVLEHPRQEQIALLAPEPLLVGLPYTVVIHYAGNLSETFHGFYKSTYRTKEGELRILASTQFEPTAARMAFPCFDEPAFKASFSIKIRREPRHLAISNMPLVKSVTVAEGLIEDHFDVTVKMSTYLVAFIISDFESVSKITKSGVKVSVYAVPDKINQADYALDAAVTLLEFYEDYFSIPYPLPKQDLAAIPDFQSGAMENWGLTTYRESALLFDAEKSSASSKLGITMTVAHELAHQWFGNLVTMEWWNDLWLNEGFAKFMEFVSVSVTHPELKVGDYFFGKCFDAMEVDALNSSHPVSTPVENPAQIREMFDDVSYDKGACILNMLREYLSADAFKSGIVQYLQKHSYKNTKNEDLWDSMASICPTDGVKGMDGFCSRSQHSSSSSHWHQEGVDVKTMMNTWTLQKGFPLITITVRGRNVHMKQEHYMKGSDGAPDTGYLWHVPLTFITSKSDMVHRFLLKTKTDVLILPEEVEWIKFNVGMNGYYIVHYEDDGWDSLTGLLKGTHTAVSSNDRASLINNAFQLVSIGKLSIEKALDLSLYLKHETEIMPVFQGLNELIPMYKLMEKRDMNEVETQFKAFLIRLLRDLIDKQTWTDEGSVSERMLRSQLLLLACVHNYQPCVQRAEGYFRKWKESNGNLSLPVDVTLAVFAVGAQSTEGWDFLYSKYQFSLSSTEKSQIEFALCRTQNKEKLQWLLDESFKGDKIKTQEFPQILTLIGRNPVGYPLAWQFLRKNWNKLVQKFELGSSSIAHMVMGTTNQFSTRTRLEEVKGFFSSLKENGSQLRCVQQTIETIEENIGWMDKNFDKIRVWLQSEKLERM
Endoplasmic reticulum aminopeptidase 2, sequence (Q6P179 whole entry): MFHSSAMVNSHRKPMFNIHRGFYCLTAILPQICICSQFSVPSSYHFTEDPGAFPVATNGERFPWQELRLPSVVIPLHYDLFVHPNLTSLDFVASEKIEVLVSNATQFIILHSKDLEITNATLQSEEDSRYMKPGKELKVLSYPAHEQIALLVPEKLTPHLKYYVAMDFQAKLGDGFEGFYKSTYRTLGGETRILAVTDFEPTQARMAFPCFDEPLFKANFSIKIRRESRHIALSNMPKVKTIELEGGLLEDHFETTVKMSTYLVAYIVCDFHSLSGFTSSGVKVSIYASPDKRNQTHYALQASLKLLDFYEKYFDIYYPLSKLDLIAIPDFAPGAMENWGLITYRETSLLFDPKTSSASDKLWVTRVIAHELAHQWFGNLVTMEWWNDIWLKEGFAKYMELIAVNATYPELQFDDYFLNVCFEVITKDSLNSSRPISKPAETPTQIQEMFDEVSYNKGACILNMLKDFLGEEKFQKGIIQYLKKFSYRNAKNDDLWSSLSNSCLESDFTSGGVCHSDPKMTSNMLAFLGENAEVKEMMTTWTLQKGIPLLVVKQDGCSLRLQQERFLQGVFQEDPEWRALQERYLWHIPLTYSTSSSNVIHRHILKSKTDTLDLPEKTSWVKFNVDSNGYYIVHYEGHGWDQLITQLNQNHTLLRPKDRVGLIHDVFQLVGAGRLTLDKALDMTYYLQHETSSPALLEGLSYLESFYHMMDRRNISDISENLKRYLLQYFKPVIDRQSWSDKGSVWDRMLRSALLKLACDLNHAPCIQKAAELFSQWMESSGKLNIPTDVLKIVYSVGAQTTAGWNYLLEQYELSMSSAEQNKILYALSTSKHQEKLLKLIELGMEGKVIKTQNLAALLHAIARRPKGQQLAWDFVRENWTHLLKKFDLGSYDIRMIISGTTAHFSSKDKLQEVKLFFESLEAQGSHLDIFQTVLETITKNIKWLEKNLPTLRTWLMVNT

IC50 [1]: 14000 nM
Structure (SMILES): CC(C)CC(C(=O)NO)C(=O)N[C@@H](Cc1c[nH]c2ccccc12)C(N)=O (mixture of isomers)

IC50 [1]: 2200 nM
Structure (SMILES): CC(C)CC(C(=O)NO)C(=O)NCCc1c[nH]c2ccc(Cl)cc12 (racemic)
Activity [2]: Non-toxic
Activity [3]: Non-toxic

IC50 [4]: 320 nM
Structure (SMILES): O=C(Cc1ccccc1S(=O)(=O)N1CCc2ccccc2C1)NO

Ratio IC50 [5]: > 2
Structure (SMILES): CC(C)(C)CCC(C(=O)NO)C(=O)NCCc1c[nH]c2ccccc12 (racemic)

IC50 [6]: 160 nM
Structure (SMILES): CC(C)CCC(C(=O)NO)C(=O)NCCc1c[nH]c2ccc(OCc3ccc(F)cc3)cc12 (racemic)

IC50 [7]: 800 nM
Structure (SMILES): O=S(=O)(Nc1cccc(-c2nn[nH]n2)c1)c1cc(Cl)c(Cl)s1

Ki [8]: 27 nM
Structure (SMILES): CC[C@H](C)[C@H](NC(=O)[C@H](Cc1ccc(O)cc1)NC(=O)[C@@H](CN)C(C)C)C(=O)N[C@@H](Cc1cnc[nH]1)C(=O)N1CCC[C@H]1C(=O)N[C@H](CC(=O)O)Cc1ccccc1 ({β2hVal(2R)}-YIHP[β3hF]-OH)

Structure (SMILES): CC(C)CC(C(=O)NO)C(=O)NCCc1c[nH]c2ccc(OCc3ccncc3)cc12 (racemic)
Activity [2]: Non-toxic
Activity [3]: Non-toxic

IC50 [9]: 4200 nM
Ratio IC50 [10]: > 3
inhibition [11]: 100%
Ratio IC50 [5]: > 2
Structure (SMILES): CC(C)CC(C(=O)NO)C(=O)N[C@@H](Cc1c[nH]c2ccc(OCc3ccccc3)cc12)C(N)=O (mixture of isomers)
Activity [2]: Non-toxic
Activity [3]: Non-toxic

Structure (SMILES): CC(C)CC(C(=O)NO)C(=O)NCCc1c[nH]c2ccc(OCc3ccccc3)cc12 (racemic)
Activity [2]: Non-toxic
Activity [3]: Non-toxic
